The results in this text go back to ChEMBL document CHEMBL3259627, “Allosteric inhibition of human factor XIa: discovery of monosulfated benzofurans as a class of promising inhibitors” (J Med Chem, 2014).

Activity calls are given as the source filed them. The rule behind the calls is not given here.

Experiment [1] addresses T1, Coagulation factor XI (Homo sapiens, UniProt P03951). Kind of experiment: Inhibition of full-length human factor-11a-mediated S-2366 hydrolysis assessed as reduction in residual activity at 300 uM preincubated for 10 mins followed by substrate addition by spectrophotometric analysis relative to control. An outline of the steps:
(§1)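 Single-point screen: inhibitor (300 μM final) incubated with fXIa (0.765 nM final) in 0.05 M Tris-HCl pH 7.4, 0.15 M NaCl, 0.1% PEG8000, 0.02% Tween80, 10 min at 37 °C. S-2366 then added (330 μM final) and the initial rate taken from A405 rise (<10% conversion). Residual activity (%) is the rate ratio with versus without inhibitor. At least duplicate; mean ± SD.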

Experiment [2] deals with T1, Coagulation factor XI. As to the kind of experiment: Inhibition of full-length human factor-11a-mediated S-2366 hydrolysis preincubated for 10 mins followed by substrate addition by spectrophotometric analysis relative to control. An outline of the steps:
(§2)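 Dose-response run in the same Tris pH 7.4 buffer with NaCl, PEG8000 and Tween80. Serial 2/3 or 5/6 inhibitor dilutions were preincubated 10 min at 37 °C with fXIa (0.765 nM final). S-2366 was then added (330 μM final) and the initial A405 rate read. Residual activity versus log[I] was fitted to a logistic equation for IC50, Hill slope, YM and Y0. At least two measurements; ± SD.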

The target in experiment [3] is T1, Coagulation factor XI. Kind of experiment: Inhibition of full-length human factor-11a-mediated S-2366 hydrolysis preincubated for 10 mins followed by substrate addition by spectrophotometric analysis. An outline of the steps: as §2
Experiment [4] addresses T1, Coagulation factor XI. As to the kind of experiment: Activation of full-length human factor-11a-mediated S-2366 hydrolysis at 300 uM preincubated for 10 mins followed by substrate addition by spectrophotometric analysis relative to control. More on the design: scale not given: the % may be the effect or the level left. An outline of the steps: as §1
Experiment [5] deals with T1, Coagulation factor XI. Kind of experiment: Inhibition of full-length human factor-11a-mediated S-2366 hydrolysis at 300 uM preincubated for 10 mins followed by substrate addition by spectrophotometric analysis relative to control. Put shortly:
as §1

For experiment [6], the target named is T1, Coagulation factor XI. As to the kind of experiment: Binding affinity to fluorescein-EGR-labeled human factor-11a by fluorescence spectroscopic analysis. Put shortly: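 fXIa active-site labeled with fluorescein-EGR (74 nM) in Tris pH 7.4 buffer without Tween80 at 37 °C. Excitation at 480 nm, emission recorded at 522 nm during ligand titration. ΔF/F0 versus ligand concentration was fitted to a quadratic binding equation to give the dissociation constant.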

For experiment [7], the target named is T1, Coagulation factor XI.
Experiment [8] addresses T1, Coagulation factor XI. Kind of experiment: Inhibition of human factor-11a catalytic domain-mediated S-2366 hydrolysis preincubated for 10 mins followed by substrate addition by spectrophotometric analysis. Put shortly:
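Recombinant fXIa catalytic domain (0.765 nM final) in 0.05 M Tris-HCl pH 7.4, 0.15 M NaCl, 0.1% PEG8000, 0.02% Tween80. Incubated 10 min at 37 °C with serial inhibitor dilutions (2/3 or 5/6 decrements), then S-2366 added to 330 μM final. Initial A405 rate gives residual activity; IC50 from logistic fit versus log[I]; at least two measurements.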

T1 sequence (P03951 19-387 limits assumed): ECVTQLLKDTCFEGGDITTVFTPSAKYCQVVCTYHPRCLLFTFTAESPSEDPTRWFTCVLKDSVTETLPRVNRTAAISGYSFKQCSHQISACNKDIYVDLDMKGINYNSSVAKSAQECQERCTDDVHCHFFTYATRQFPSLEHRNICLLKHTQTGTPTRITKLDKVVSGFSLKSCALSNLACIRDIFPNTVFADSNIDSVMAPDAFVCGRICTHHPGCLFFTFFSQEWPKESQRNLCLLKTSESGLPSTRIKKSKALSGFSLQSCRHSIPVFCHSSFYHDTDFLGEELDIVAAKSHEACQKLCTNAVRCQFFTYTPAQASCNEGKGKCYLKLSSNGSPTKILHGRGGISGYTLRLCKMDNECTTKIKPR
T1 sequence (P03951 388-625 limits assumed): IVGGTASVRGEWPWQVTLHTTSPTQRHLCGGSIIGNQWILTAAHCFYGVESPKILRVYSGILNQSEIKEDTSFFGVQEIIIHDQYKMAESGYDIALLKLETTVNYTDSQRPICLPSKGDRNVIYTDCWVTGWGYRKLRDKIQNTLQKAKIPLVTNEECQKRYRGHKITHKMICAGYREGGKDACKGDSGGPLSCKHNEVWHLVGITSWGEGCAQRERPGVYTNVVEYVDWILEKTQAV

The IC50 is the point on the concentration scale where inhibition reaches its midpoint. Turning to `CCOC(=O)c1c(C)oc2cc(OC)c(OCc3oc4cc(OC)c(OCc5oc6cc(OC(C)C)c(OS(=O)(=O)O)cc6c5C(=O)OCC)cc4c3C(=O)OCC)cc12`, in experiment [1], the Activity is > 50%. In addition, the Efficacy in experiment [2] was determined as 100%. Besides, the IC50 in experiment [3] was determined as 47.2 µM.

As to `CCOC(=O)c1c(COc2cc3c(C(=O)O)c(C)oc3cc2OC)oc2cc(OC)c(OCc3oc4cc(OC)c(OS(=O)(=O)O)cc4c3C(=O)OCC)cc12`, in experiment [1], the Activity was > 50%. Also, in experiment [2], the Efficacy is 100%. The compound also had an IC50 in experiment [3] of 29.9 µM.

In experiment [4], `CCOC(=O)C1Cc2cc(OS(=O)(=O)O)c(OS(=O)(=O)O)cc2CN1C(=O)c1ccc(OS(=O)(=O)O)c(OS(=O)(=O)O)c1` (stereo unspecified) displayed an Activity of 20%.

What is called inhibition is how much of the control response was suppressed. In experiment [5], `CCOC(=O)c1c(COc2cc3c(C(=O)OCC)c(COc4cc5c(C(=O)O)c(C)oc5cc4OC)oc3cc2OC)oc2cc(OC)c(O)cc12` yielded an inhibition of 50%. For the same compound, the Efficacy in experiment [2] amounted to 100%. In experiment [3], this compound yielded a half-maximal inhibitory concentration (IC50) of 384 µM.

In the case of `CCOC(=O)c1c(C)oc2cc(OCc3oc4cc(OC)c(OS(=O)(=O)O)cc4c3C(=O)OCC)c(OC)cc12`, the inhibition result in experiment [5] is “inactive”.

On to `O=C(c1cc(OS(=O)(=O)O)cc(OS(=O)(=O)O)c1)N1CCc2cc(OS(=O)(=O)O)c(OS(=O)(=O)O)cc2C1`, for which, in experiment [4], the Activity was found to be 20%.

`CCOC(=O)c1c(C)oc2cc(OC)c(OCc3oc4cc(OC)c(OCc5oc6cc(OC)c(OS(=O)(=O)O)cc6c5C(=O)OCC)cc4c3C(=O)OCC)cc12`: in experiment [1], the Activity was > 50%. In addition, in experiment [2], the Efficacy came out at 100%. The IC50 in experiment [3] came out at 6.4 µM.

`C=CCOC(=O)c1c(C)oc2cc(OC)c(OCc3oc4cc(OC)c(OCc5oc6cc(OC)c(OS(=O)(=O)O)cc6c5C(=O)OCC)cc4c3C(=O)OCC)cc12`: in experiment [1], the Activity is > 50%. Besides, in experiment [2], the Efficacy was 100%. The compound also returned an IC50 in experiment [3] of 29.9 µM.

Turning to `O=C(c1cc(OS(=O)(=O)O)c(OS(=O)(=O)O)c(OS(=O)(=O)O)c1)N1CCc2cc(OS(=O)(=O)O)c(OS(=O)(=O)O)cc2C1`, the Activity in experiment [4] came to 20%.

A word on the Kd: it is the free concentration of one partner at which half of the binding sites on the other are occupied at equilibrium, for simple one-to-one binding. In the case of `CCOC(=O)c1c(C)oc2cc(OC)c(OCc3oc4cc(OCC)c(OS(=O)(=O)O)cc4c3C(=O)OCC)cc12`, the affinity in experiment [6], expressed as Kd, was 4.5 µM. Besides, in experiment [1], the Activity is > 50%. Moreover, the Efficacy in experiment [2] is 100%. In addition, it took 7.5 µM to reach half-maximal inhibition in experiment [3] (IC50).

Consider `COC(=O)c1c(C)oc2cc(OC)c(OCc3oc4cc(OC)c(OS(=O)(=O)O)cc4c3C(=O)OC)cc12`, for which the Activity in experiment [1] was > 50%. In addition, the Efficacy in experiment [2] stood at 100%. In experiment [3], this compound gave a half-maximal inhibitory concentration (IC50) of 9.7 µM.

`CCOC(=O)c1c(C)oc2cc(OC)c(OCc3oc4cc(OC)c(OCc5oc6cc(OCC)c(OS(=O)(=O)O)cc6c5C(=O)OCC)cc4c3C(=O)OCC)cc12`: the dissociation constant Kd in experiment [6] is 1.2 µM. Further, the Activity in experiment [1] is > 50%. Further, in experiment [7], the KSV worked out at 2.3. This compound also came in with an Efficacy in experiment [2] of 100%. The concentration for half-maximal inhibition (IC50) in experiment [8] came out at 49 µM; in experiment [3] it was 0.82 µM.

`CCOC(=O)c1c(C)oc2cc(OC)c(OCc3oc4cc(OC)c(OCc5oc6cc(OC)c(OS(=O)(=O)O)cc6c5C(=O)OC)cc4c3C(=O)OCC)cc12`: the Activity in experiment [1] was > 50%. In experiment [2], this compound showed an Efficacy of 100%. The compound further yielded a concentration for half-maximal inhibition (IC50) in experiment [3] of 14.9 µM.

Take `O=C(Nc1ccc(OS(=O)(=O)O)cc1)c1cccc(N2C(=O)c3ccc(C(=O)Nc4ccc(OS(=O)(=O)O)cc4)cc3C2=O)c1`: in experiment [1], the Activity is > 50%. In experiment [2], the Efficacy came to 100%. This compound gave a 50% inhibitory concentration (IC50) in experiment [3] of 122 µM.

For `CCOC(=O)c1c(C)oc2cc(OC)c(OCc3oc4cc(OC)c(OCc5oc6cc(OC)c(OCc7oc8cc(OC)c(OS(=O)(=O)O)cc8c7C(=O)OCC)cc6c5C(=O)OCC)cc4c3C(=O)OCC)cc12`, the Activity in experiment [1] is > 50%. In addition, the Efficacy in experiment [2] worked out at 100%. The compound further showed an IC50 in experiment [3] of 99 µM.

In the case of `N#Cc1c(SCC(=O)c2cccc(OS(=O)(=O)O)c2OS(=O)(=O)O)nc([N+](=O)[O-])c(C#N)c1-c1ccc(Oc2ccccc2)cc1`, the Activity in experiment [1] was > 50%. This compound also gave an Efficacy in experiment [2] of 100%. Further, the IC50 in experiment [3] was 109 µM.

With `O=C(O)C1Cc2cc(OS(=O)(=O)O)c(OS(=O)(=O)O)cc2CN1C(=O)c1cc(OS(=O)(=O)O)c(OS(=O)(=O)O)c(OS(=O)(=O)O)c1` (stereo unspecified), the Activity in experiment [4] worked out at 20%.

As for `CCOC(=O)c1c(C)oc2cc(OC)c(OCc3oc4cc(OC)c(OCc5oc6cc(OS(=O)(=O)O)c(OC)cc6c5C(=O)OCC)cc4c3C(=O)OCC)cc12`, the inhibition entry in experiment [5] was “inactive”.
